One series concerns heart. Put plainly: Heart histopathology and semi-quantitative damage score. The series is classed as in vivo, rat. Particulars: for heart histopathological findings: H&E. The method, boiled down:
(§1)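 Fifty male adult Wistar rats were split into five groups (23–24 °C, 12 h light/dark). Test compound, free or loaded in Fe–Co MOF, was given at 0.4 or 0.8 mg/kg i.v., ten injections at 72 h intervals. Rats were euthanised with pentobarbital sodium 200 mg/kg. H&E sections were scored 1 (normal) to 4 (severe) against organ-specific lesion criteria, blinded, by two specialists.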

For another series, the system named is testis. As to the kind of experiment: Testis histopathology and semi-quantitative damage score. Particulars: for Testis damage score (TDS): scale 1 normal to 4 severe, mean ± SD. Format: in vivo, rat. The method in brief: as §1
Series [1] relates to liver. Put plainly: Liver histopathology and semi-quantitative damage score. Format: in vivo, rat. The method in brief: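 Male Wistar rats received free or Fe–Co MOF-loaded test compound at 0.4 or 0.8 mg/kg i.v., ten doses 72 h apart. Fixed liver was ethanol-dehydrated, xylene-cleared, paraffin-embedded, microtome-sectioned and H&E-stained. Two specialists scored blindly on a 1–4 scale, and also rated pyknotic nuclei, inflammatory infiltration, bleeding and necrosis each 0–3. Results are mean ± SD.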

The conditions of series [2]: cited from earlier work.
A further series deals with male adult Wistar rats. Put plainly: Serum biochemical parameters after repeated intravenous injection. Format: in vivo, rat. Particulars: ten injections at 72-hour intervals, vs control. The method in brief:
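Male adult Wistar rats (five groups, ten per group) received free or Fe–Co MOF-loaded test compound i.v. at 0.4 or 0.8 mg/kg, ten injections every 72 h. Retro-orbital blood was centrifuged immediately at 5,000 rpm for 10 min. AST, ALT, BUN and creatinine were run on an autoanalyzer with commercial kits. Results are mean ± SD, tested by ANOVA with post hoc comparison against control.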

For another series, the system named is kidney. As to the kind of experiment: Kidney histopathology and semi-quantitative damage score. The series is classed as in vivo, rat. The conditions noted are these: for kidney histopathological findings: Masson trichrome. The method in brief: as §1
Series [3] concerns liver. Put plainly: Liver MDA level. The series is classed as in vivo, rat. Particulars: dose not given. The method, boiled down:
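After ten i.v. injections 72 h apart of free or Fe–Co MOF-loaded test compound (0.4 or 0.8 mg/kg) in male Wistar rats, liver malondialdehyde was measured by a modified literature method. Assays were repeated three times. Results are mean ± SD, compared by ANOVA with post hoc test.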

[4] abbreviates: 0.4 mg/kg i.v., scale 1 normal to 4 severe, mean ± SD.

Entries after “also recorded” stand apart in the source; their conditions may differ.

Consider `CC(C)C[C@H](NC(=O)[C@H](CCc1ccccc1)NC(=O)CN1CCOCC1)C(=O)N[C@@H](Cc1ccccc1)C(=O)N[C@@H](CC(C)C)C(=O)[C@@]1(C)CO1` [CFZ, Carfilzomib], for which the heart histopathological findings entry in the series with heart (0.4 mg/kg i.v.) is “mild inflammatory cell infiltration”; in the series on heart (0.8 mg/kg i.v., listed as free Carfilzomib), “inflammatory cell infiltration, bleeding, and necrosis; also recorded: severe necrosis”. For the same compound, the “Heart damage score (HDS)” value with heart (setting [4]) amounted to 1.25 ± 0.46. The “cardiotoxicity by histopathological data” value in the series on heart (overall statement) is listed as “severe cardiotoxicity”. The testis histopathological findings result is “no evidence of inflammation, necrosis, or cellular infiltrates” in the series on testis (0.4 mg/kg i.v.) and “multinucleated giant Sertoli cells” in the series with testis (0.8 mg/kg i.v.). The results for the “Testis damage score (TDS)” value in the series with testis (0.4 mg/kg i.v.) and in the series on testis (0.8 mg/kg i.v.) were 1.2 ± 0.4 and 1.42 ± 0.53, respectively. The liver histopathological findings entry with liver [1] (0.4 mg/kg i.v.) is “normal liver appearance”; in the series on liver [1] (0.8 mg/kg i.v.), “necrosis, inflammatory cell accumulation, and disarray of hepatic cords”. Besides, the “Liver damage score (LDS)” value in the series on liver [1] (setting [4]) worked out at 1.6 ± 0.51. The half-life in series [2] is recorded as ~ 30 min. Moreover, the values for the serum creatinine levels entry in the series with male adult Wistar rats (0.4 mg/kg i.v.) and with male adult Wistar rats (0.8 mg/kg i.v.) were “elevation was not observed” and “higher serum creatinine levels”, respectively. In the series with male adult Wistar rats (0.8 mg/kg i.v.), the ALT levels entry is on record as “significantly increased”. In addition, in the series with male adult Wistar rats (0.8 mg/kg i.v.), the “serum AST levels” value was “Significant elevation”. Moreover, in the series with male adult Wistar rats (0.8 mg/kg i.v.), the “serum BUN levels” value was “no significant effect”. In addition, the kidney histopathological findings result is “normal proximal and distal tubules with normal-sized nuclei” in the series with kidney (0.4 mg/kg i.v.); “glomerulosclerosis characterized by swollen lining epithelium and narrowing of the proximal tubule lumen” in the series on kidney (0.8 mg/kg i.v.). Besides, the “Renal damage score (RDS)” value with kidney (setting [4]) came to 1.5 ± 0.75. Further, in the series on liver [3], the liver lipid peroxidation result is “significant increase”.

The values above are taken from article PMC12350853 (Discover Nano, 2025).
